Measured values from ChEMBL document CHEMBL1136989, “Targeting human gastrointestinal stromal tumor cells with a quadruplex-binding small molecule” (J Med Chem, 2009).
The source made the active and inactive calls. The calls are words filed in the database; no cut-off is given here.

How the values were obtained:
[1] = tested on: Nucleic Acid; test: Stabilization of human G4-telomeric quadruplex assessed as melting temperature by FRET assay; format: nucleic-acid assay
How it was run: (§1)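 FRET melting of FAM/TAMRA dual-labelled oligonucleotides, annealed at 90°C in 60 mM K+ cacodylate buffer pH 7.4. Final conditions: 200 nM DNA and 500 nM ligand. Fluorescence read at 0.5°C steps from 30 to 100°C, ramping 1°C/min, with excitation 450–495 nm and emission 515–545 nm. Tm taken as the derivative maximum; ΔTm given relative to ligand-free control.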

[2] = target: Mast/stem cell growth factor receptor Kit (Homo sapiens) (UniProt P10721); test: Reduction in KIT mRNA expression in human GIST882 cells after 24 hrs; format: functional, cell-based
How it was run: (§2)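 GIST882 cells (1×10^6) exposed to drug for 24 hr. Total RNA extracted, and 250 ng used for one-step RT-PCR of KIT, MYC, hTERT and N-RAS. Band levels normalized to GAPDH and to untreated control.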

[3] = tested on: MCF7; test: Antiproliferative activity against human MCF7 cells after 96 hrs by SRB assay; format: functional, cell-based; details: MCF7, 96 h
How it was run: (§3)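 Sulforhodamine B assay after 96 hr continuous drug exposure; IC50 in μM taken as the mean of triplicate experiments. GIST882 cells were kept in RPMI 1640 with 15% FBS. HT-29 and MCF-7 were kept in DMEM with 10% FBS, and HGC-27 in MEM with 10% FBS.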

[4] = tested on: Nucleic Acid; test: Stabilization of human G4-KIT1 DNA quadruplex assessed as melting temperature by FRET assay; format: nucleic-acid assay; how it was run: as §1
[5] = tested on: Nucleic Acid; test: Stabilization of human G4-KIT2 DNA quadruplex assessed as melting temperature by FRET assay; format: nucleic-acid assay; how it was run: as §1
[6] = target: Mast/stem cell growth factor receptor Kit (Homo sapiens) (UniProt P10721); test: Reduction in KIT protein expression in human GIST882 cells after 24 hrs by Western blot; format: functional, cell-based
How it was run: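 GIST882 cells (RPMI 1640 + 15% FBS) exposed 24 hr to 0.5 or 1 µM test compound, or imatinib at 5 and 10 µM. Lysates protein-quantified by Bradford, then electrophoresed and immunoblotted for total KIT, with actin blot as loading control; vehicle-treated cells as reference.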

[7] = Antiproliferative activity against human GIST882 cells after 96 hrs by SRB assay; format: functional, cell-based; details: GIST882, 96 h; how it was run: as §3
[8] = tested on: HT-29; test: Antiproliferative activity against human HT-29 cells after 96 hrs by SRB assay; format: functional, cell-based; details: HT-29, 96 h; how it was run: as §3
[9] = tested on: HGC-27; test: Antiproliferative activity against human HGC27 cells after 96 hrs by SRB assay; format: functional, cell-based; details: HGC-27, 96 h; how it was run: as §3
[10] = tested on: Nucleic Acid; test: Stabilization of synthetic duplex DNA assessed as melting temperature by FRET assay; format: nucleic-acid assay; how it was run: as §1
[11] = tested on: GIST48B; test: Cytotoxicity against human GIST48B cells assessed as effect on cell viability after 3 to 6 days by luciferase based luminescence assay; format: functional
How it was run: (§4)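 CellTiter-Glo luciferase/ATP luminescence viability read-out. Cells plated at 10,000–30,000 per well and grown overnight in serum-containing medium, then dosed for 3 to 6 days alongside a water-solvent control. Signal normalized to control; each point in triplicate. GIST882, GISTT1 and LMS04 were grown in RPMI 1640 with 15% FBS. GIST48 and GIST48B were grown in F10 with 15% FBS, mito+ serum extender and bovine pituitary extract.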

[12] = tested on: GISTT1; test: Cytotoxicity against human GISTT1 cells assessed as effect on cell viability after 3 to 6 days by luciferase based luminescence assay; format: functional; how it was run: as §4
[13] = tested on: GIST882; test: Cytotoxicity against human GIST882 cells assessed as growth inhibition at 0.5 uM after 1 week; format: functional, cell-based
How it was run: (§5)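 Long-term proliferation of GIST882 cells under continuous exposure for three weeks at 0.1, 0.25 or 0.5 μM. Growth followed as cumulative population doublings relative to an untreated control arm.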

[14] = tested on: GIST882; test: Antiproliferative activity against human GIST882 cells at 0.5 uM after 1 week; format: functional, cell-based; how it was run: as §5
[15] = species on record: Homo sapiens; test: Cytotoxicity against human LMSO4 cells assessed as effect on cell viability after 3 to 6 days by luciferase based luminescence assay; format: functional; how it was run: as §4
[16] = Reduction in N-RAS mRNA expression in human GIST882 cells after 24 hrs; format: functional, cell-based; how it was run: as §2
[17] = Reduction in telomerase mRNA expression in human GIST882 cells after 24 hrs; format: functional, cell-based; how it was run: as §2
[18] = Reduction in MYC mRNA expression in human GIST882 cells after 24 hrs; format: functional, cell-based; parameters: scale not given: the % may be the effect or the level left; how it was run: as §2
[19] = tested on: GIST882; test: Cytotoxicity against human GIST882 cells assessed as growth inhibition at 0.25 uM after 1 week; format: functional, cell-based; how it was run: as §5
[20] = target: Mast/stem cell growth factor receptor Kit (Homo sapiens) (UniProt P10721); test: Reduction in KIT mRNA expression in human GIST882 cells at 1 uM after 24 hrs relative to GAPDH level; format: functional, cell-based; parameters: scale not given: the % may be the effect or the level left; how it was run: as §2
[21] = target: Mast/stem cell growth factor receptor Kit (Homo sapiens) (UniProt P10721); test: Reduction in KIT protein expression in human GIST882 cells at 1 uM after 24 hrs by Western blot; format: functional, cell-based
How it was run: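 GIST882 cells treated for 24 hr, compound at 0.5 or 1 μM and imatinib at 5 or 10 μM. Lysate protein measured by Bradford, then electrophoresis and immunoblotting for total KIT with an actin loading control.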

[22] = Cytotoxicity against human GIST48 cells assessed as effect on cell viability after 3 to 6 days by luciferase based luminescence assay; format: functional; how it was run: as §4
[23] = tested on: GIST882; test: Antiproliferative activity against human GIST882 cells at 0.25 uM after 1 week; format: functional, cell-based; how it was run: as §5
[24] = target: Telomerase reverse transcriptase (Homo sapiens) (UniProt O14746); test: Inhibition of telomerase in human GIST882 cells at 0.5 uM by TRAP-LIG assay; format: cell-based
How it was run: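 TRAP-LIG assay on GIST882 cells treated for one week. Cell protein extract in CHAPS lysis buffer was elongated with TS primer in TRAP buffer at 30°C for 10 min, then purified. A second PCR with ACX/TS primers ran 35 cycles. Products were run on 12% PAGE and stained with SYBR green. Ladder intensity was normalized to an untreated-protein positive control after negative-control background subtraction.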

[25] = tested on: GIST882; test: Cytotoxicity against human GIST882 cells assessed as effect on cell viability after 3 to 6 days by luciferase based luminescence assay; format: functional; how it was run: as §4
[26] = tested on: GIST882; test: Antiproliferative activity against human GIST882 cells at 0.1 uM after 2 weeks; format: functional, cell-based; how it was run: as §5

Mast/stem cell growth factor receptor Kit (Homo sapiens), sequence (P10721 whole entry): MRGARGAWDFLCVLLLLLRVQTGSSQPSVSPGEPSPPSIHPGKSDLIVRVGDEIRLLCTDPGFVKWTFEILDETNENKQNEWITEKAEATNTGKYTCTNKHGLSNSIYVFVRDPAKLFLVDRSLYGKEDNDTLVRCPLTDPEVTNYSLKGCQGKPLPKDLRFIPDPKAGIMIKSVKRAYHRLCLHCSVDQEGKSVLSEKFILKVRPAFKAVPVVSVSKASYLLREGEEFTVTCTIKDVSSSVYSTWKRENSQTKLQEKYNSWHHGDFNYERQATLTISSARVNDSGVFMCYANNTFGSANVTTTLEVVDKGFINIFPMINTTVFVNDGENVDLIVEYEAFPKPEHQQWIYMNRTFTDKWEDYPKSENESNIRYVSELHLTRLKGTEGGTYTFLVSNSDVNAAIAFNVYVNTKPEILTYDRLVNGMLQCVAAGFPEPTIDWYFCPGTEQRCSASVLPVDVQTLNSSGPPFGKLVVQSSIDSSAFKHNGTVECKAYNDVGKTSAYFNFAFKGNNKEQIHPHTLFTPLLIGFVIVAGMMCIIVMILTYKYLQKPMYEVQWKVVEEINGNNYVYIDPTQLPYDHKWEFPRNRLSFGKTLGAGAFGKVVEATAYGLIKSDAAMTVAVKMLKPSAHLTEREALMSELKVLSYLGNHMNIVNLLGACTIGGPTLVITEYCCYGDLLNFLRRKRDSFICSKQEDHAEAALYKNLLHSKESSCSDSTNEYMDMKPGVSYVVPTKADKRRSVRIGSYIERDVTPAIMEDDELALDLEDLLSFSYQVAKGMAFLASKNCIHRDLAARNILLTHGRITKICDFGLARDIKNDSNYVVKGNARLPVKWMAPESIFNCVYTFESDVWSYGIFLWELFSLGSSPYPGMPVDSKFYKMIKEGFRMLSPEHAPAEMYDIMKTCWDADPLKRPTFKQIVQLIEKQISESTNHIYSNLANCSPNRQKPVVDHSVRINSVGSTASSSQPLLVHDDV
Telomerase reverse transcriptase (Homo sapiens), sequence (O14746 whole entry): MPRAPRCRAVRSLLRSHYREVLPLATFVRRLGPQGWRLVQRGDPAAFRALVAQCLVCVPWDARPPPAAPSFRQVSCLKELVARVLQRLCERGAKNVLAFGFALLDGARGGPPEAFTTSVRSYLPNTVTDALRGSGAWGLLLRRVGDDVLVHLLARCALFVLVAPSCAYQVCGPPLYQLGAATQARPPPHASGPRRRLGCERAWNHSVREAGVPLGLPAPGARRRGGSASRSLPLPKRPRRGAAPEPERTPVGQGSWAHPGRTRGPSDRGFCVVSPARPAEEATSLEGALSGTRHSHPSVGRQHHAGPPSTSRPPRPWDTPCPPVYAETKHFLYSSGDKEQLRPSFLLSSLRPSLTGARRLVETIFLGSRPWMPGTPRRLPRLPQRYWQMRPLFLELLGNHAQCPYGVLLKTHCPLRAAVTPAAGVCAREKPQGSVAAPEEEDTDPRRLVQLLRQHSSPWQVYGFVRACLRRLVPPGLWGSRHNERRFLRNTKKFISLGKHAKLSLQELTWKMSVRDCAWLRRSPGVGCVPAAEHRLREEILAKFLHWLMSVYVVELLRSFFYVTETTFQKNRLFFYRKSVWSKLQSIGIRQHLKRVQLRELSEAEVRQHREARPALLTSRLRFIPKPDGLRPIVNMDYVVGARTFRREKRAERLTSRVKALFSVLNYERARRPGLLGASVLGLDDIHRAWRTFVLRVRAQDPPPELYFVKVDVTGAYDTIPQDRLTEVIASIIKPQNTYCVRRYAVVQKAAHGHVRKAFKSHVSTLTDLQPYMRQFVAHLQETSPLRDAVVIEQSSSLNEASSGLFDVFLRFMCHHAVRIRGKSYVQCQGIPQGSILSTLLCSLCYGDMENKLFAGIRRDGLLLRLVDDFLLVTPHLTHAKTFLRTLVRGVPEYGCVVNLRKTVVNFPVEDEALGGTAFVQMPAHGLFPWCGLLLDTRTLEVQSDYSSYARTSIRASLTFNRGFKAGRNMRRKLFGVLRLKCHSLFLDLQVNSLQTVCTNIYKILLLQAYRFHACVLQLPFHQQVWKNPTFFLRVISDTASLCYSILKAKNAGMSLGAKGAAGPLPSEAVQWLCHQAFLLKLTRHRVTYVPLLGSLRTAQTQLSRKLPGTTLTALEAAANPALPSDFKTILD

Row | SMILES | ΔTm [1] [°C] | Activity [2] | IC50 [3] [nM] | ΔTm [4] [°C] | ΔTm [5] [°C] | Activity [6] | IC50 [7] [nM] | IC50 [8] [nM] | IC50 [9] [nM] | ΔTm [10] [°C] | IC50 [22] [nM] | further results
1 | CN(C)c1ccc(Nc2c3ccc(NC(=O)CCN4CCCC4)cc3nc3cc(NC(=O)CCN4CCCC4)ccc23)cc1 | 21.6 | inactive | 2200 | 6.5 | 18.5 | inactive | > 25000 | 2700 | 2600 | 7.2 |  | 
2 | O=C1c2cc(NCCN3CCCC3)c3c4c(cc(NCCN5CCCC5)c(c24)C(=O)N1CCN1CCCC1)C(=O)N(CCN1CCCC1)C3=O | 28.7 | Dose-dependent effect | 20 | 11.2 | 29 |  | 1600 | 30 | 40 | 5.7 | 500 | Activity [11]: inactive; Activity [12]: Active; Activity [13]: Active; Activity [14]: Active; Activity [15]: inactive; Activity [16]: inactive; Activity [17]: Active; Activity [18]: 25%; Activity [19]: Active; Activity [20]: 90%; Activity [21]: Active; Activity [23]: Active; Activity [24]: Active; Activity [25]: Active; Activity [26]: Active
3 | Cc1ccc(NC(=O)c2ccc(CN3CCN(C)CC3)cc2)cc1Nc1nccc(-c2cccnc2)n1 [IMATINIB] | 0.2 | inactive | 11500 | 0.2 | 0.2 |  | 1700 | 60 | 2400 | 0.1 | 18700 | 
4 | C[n+]1ccc(-c2c3nc(c(-c4cc[n+](C)cc4)c4ccc([nH]4)c(-c4cc[n+](C)cc4)c4ccc([nH]4)c(-c4cc[n+](C)cc4)c4nc2C=C4)C=C3)cc1 [TMPYP4] | 27.8 | inactive | 6100 | 11.1 | 21.6 | inactive | 13200 | 4500 | 2700 | 8.7 |  | 
